Calls of active or inactive are those of the source. No cut-off for these calls is given here. Bounds are passed on as bounds.

Series [1] concerns CCRF-CEM. Description: Induction of apoptosis in human CCRF-CEM cells assessed as activation of caspase 3 at 5 times IC50 measured after 24 hrs by western blot analysis. The class given is functional, cell-based. An outline of the steps:
(§1)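 Protein (15 µg/lane) was resolved by 10% SDS-PAGE and transferred to nitrocellulose. Blocked in 5% milk/TBST, then probed overnight at 4 °C with primary antibodies (1:1000) and HRP secondaries. Detected by ECL, with β-actin as loading control.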
On the technique in general: A western blot detects proteins with antibodies after separation by electrophoresis.

Series [2] concerns CCRF-CEM. Description: Induction of apoptosis in human CCRF-CEM cells assessed as downregulation of Bcl2 expression at 5 times IC50 measured after 24 hrs by western blot analysis. The format is functional, cell-based. An outline of the steps: as §1
The subject of series [3] is CCRF-CEM. The series is described as follows: Cell cycle arrest in human CCRF-CEM cells assessed as accumulation of cells at G2/M phase at IC50 measured after 24 hrs by propidium iodide staining based flow cytometry analysis (Rvb= 21.62%). The class given is functional. For orientation: In flow cytometry, cells or beads pass a laser one at a time.
The test system of a further series is CEM-DNR. Description: Cytotoxicity against daunorubicin resistant human CEM-DNR cells assessed as reduction in cell viability measured after 72 hrs by MTS assay. The class given is functional, cell-based. (Tetrazolium dyes change colour on reduction, which living cells bring about.)
A short description of series [4]: Efflux ratio of apparent permeability across basolateral to apical side to apparent permeability across apical to basolateral side in dog MDCK-MDR1 cells at pH 7.4 at 10 micromol/L measured after 1 hr by RF-MS analysis. The class given is ADME, cell-based, Canis lupus familiaris. Conditions: MDCK-MDR1, pH 7.4, dose 10 µmol/L. An outline of the steps: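 Efflux ratio is Papp(B→A)/Papp(A→B) from bidirectional transport across Caco-2 (2 h) or MDCK-MDR1 (1 h) monolayers. Compound was dosed in HBSS pH 7.4 and quantified by RapidFire MS/MS. Run in duplicates. ER > 2 was taken as a potential P-gp substrate.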

In series [5] the test system is CCRF-CEM. The series is described as follows: Induction of apoptosis in human CCRF-CEM cells assessed as late apoptotic cells at IC50 measured after 24 hrs by Annexin V-FITC/PI staining based flow cytometry analysis (Rvb= 1.4%). The class given is functional.
Series [6] deals with CCRF-CEM. The series is described as follows: Induction of apoptosis in human CCRF-CEM cells assessed as live cells at 5 times IC50 measured after 24 hrs by Annexin V-FITC/PI staining based flow cytometry analysis (Rvb= 96.7%). The class given is functional.
The test system of another series is BJ. The series is described as follows: Cytotoxicity against human BJ cells assessed as reduction in cell viability measured after 72 hrs by MTS assay. The class given is cell-based.
For a further series, the system named is A549. Description: Cytotoxicity against human A549 cells assessed as reduction in cell viability measured after 72 hrs by MTS assay. The class given is functional, cell-based. The conditions noted are these: A549, 72 h.
Series [7] has as its system CCRF-CEM. The series is described as follows: Induction of apoptosis in human CCRF-CEM cells assessed as dead cells at IC50 measured after 24 hrs by Annexin V-FITC/PI staining based flow cytometry analysis (Rvb= 0.3%). The class given is functional. An outline of the steps:
(§2)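 They were washed in ice-cold PBS and incubated with Annexin V-FITC plus PI for 20 min at room temperature in the dark. Cells were then pelleted and resuspended in binding buffer (10 mmol/L HEPES/NaOH pH 7.4, 140 mmol/L NaCl, 2.5 mmol/L CaCl2). Read on a FACSAria II, ≥10,000 cells per sample.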

Series [8] in a line: Apparent permeability of the compound in human Caco2 cells at pH 7.4 at 10 micromol/L measured after 2 hrs by RF-MS analysis. The conditions noted are these: Caco-2, pH 7.4, dose 10 µmol/L. The format is ADME, cell-based. An outline of the steps: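 Caco-2 and MDCK-MDR1 cells grown on polyester Transwell filters (0.4 and 1 µm pores) in DMEM pH 7.4 with 10% FBS; monolayer integrity checked by Lucifer Yellow rejection. Cells washed and pre-equilibrated 1 h in HBSS pH 7.4, then dosed with compound in HBSS pH 7.4. Incubation was 1 h for MDCK and 2 h for Caco-2. Samples lyophilized and quantified by RapidFire MS/MS with internal standard. Duplicates. Papp = (dQ/dt)/(C0·A).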

A short description of series [9]: Microsomal stability in human liver microsomes assessed as parent compound remaining at 2 uM in the presence of NADPH measured after 60 mins by RF-MS analysis. The format is ADME, Microsome. The conditions noted are these: read-out: Stability. An outline of the steps: (§3)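 Human liver microsomes incubated with compound in the presence of NADPH cofactor to assess phase I oxidation. Intrinsic clearance was derived from the decline of the parent compound.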

The subject of series [10] is CCRF-CEM. The series is described as follows: Inhibition of DNA synthesis in human CCRF-CEM cells at 5 times IC50 by BrdU incorporation assay (Rvb= 41.56%). The format is functional. Set-up: scale not given: the % may be the effect or the level left.
Series [11] can be described thus: Microsomal stability in human liver microsomes assessed as parent compound remaining at 2 uM in the presence of NADPH measured after 15 mins by RF-MS analysis. The class given is ADME, Microsome. The conditions noted are these: read-out: Stability. An outline of the steps:
as §3

In a further series the test system is MRC5. The series is described as follows: Cytotoxicity against human MRC5 cells assessed as reduction in cell viability measured after 72 hrs by MTS assay. Conditions: MRC5, 72 h. The format is cell-based.
Series [12] can be described thus: Stability in human plasma assessed as parent compound remaining at 2 uM incubated for 15 mins by RF-MS analysis. The class given is ADME, cell-free. Conditions: read-out: Stability.
Series [13] has as its system CCRF-CEM. The series is described as follows: Cell cycle arrest in human CCRF-CEM cells assessed as accumulation of cells at G0/G1 phase at IC50 measured after 24 hrs by propidium iodide staining based flow cytometry analysis (Rvb= 40.20%). The class given is functional.
The subject of series [14] is CCRF-CEM. The series is described as follows: Cell cycle arrest in human CCRF-CEM cells assessed as accumulation of cells at G2/M phase at 5 times IC50 measured after 24 hrs by propidium iodide staining based flow cytometry analysis (Rvb= 21.62%). The format is functional.
Series [15] relates to CCRF-CEM. Description: Induction of apoptosis in human CCRF-CEM cells assessed as dead cells at 5 times IC50 measured after 24 hrs by Annexin V-FITC/PI staining based flow cytometry analysis (Rvb= 0.3%). The format is functional. An outline of the steps:
as §2

Series [16] deals with CCRF-CEM. The series is described as follows: Induction of apoptosis in human CCRF-CEM cells assessed as early apoptotic cells at 5 times IC50 measured after 24 hrs by Annexin V-FITC/PI staining based flow cytometry analysis (Rvb= 1.6%). The class given is functional.
The subject of a further series is K562. The series is described as follows: Cytotoxicity against human K562 cells assessed as reduction in cell viability measured after 72 hrs by MTS assay. The format is functional, cell-based. Conditions: K562, 72 h.
Series [17] is described as follows: Microsomal stability in human liver microsomes assessed as parent compound remaining at 2 uM in the presence of NADPH measured after 30 mins by RF-MS analysis. The class given is ADME, Microsome. Conditions: read-out: Stability. An outline of the steps:
as §3

Series [18] concerns CCRF-CEM. Description: Induction of apoptosis in human CCRF-CEM cells assessed as upregulation of BAX expression at 5 times IC50 measured after 24 hrs by western blot analysis relative to control. The format is functional. An outline of the steps: as §1
Series [19] in a line: Stability in human plasma assessed as parent compound remaining at 2 uM incubated for 60 mins by RF-MS analysis. The format is ADME, cell-free. The conditions noted are these: read-out: Stability.

Regarding `C=C(/C=C/c1ccc([N+](=O)[O-])cc1)[C@@H]1CC[C@]2(C(=O)O)CC[C@]3(C)[C@H](CC[C@@H]4[C@@]5(C)CC[C@H](O)C(C)(C)[C@@H]5CC[C@]43C)[C@@H]12`, the outcome in the series with CCRF-CEM [1] and in the series with CCRF-CEM [2] was Active. Also, the Activity is reported as 23.16% with CCRF-CEM [3]; 4.9% with CCRF-CEM [5]; 70.9% in the series on CCRF-CEM [6]; 1.8% in the series on CCRF-CEM [7]; 3.06% with CCRF-CEM [10]; 48.4% in the series on CCRF-CEM [13]. Moreover, the Activity is recorded as 12.81% in the series on CCRF-CEM [14], 1.9% in the series with CCRF-CEM [15], 17.6% in the series on CCRF-CEM [16] and 20% with CCRF-CEM [18]. Also, the IC50 (as a rule, the concentration needed to halve the response being measured) with CEM-DNR turned out to be 22.9 µM; in the series with BJ, 24.3 µM; with A549, 14.3 µM; in the series on MRC5, 19.2 µM; in the series on K562, 11.5 µM. In [4], the efflux ratio (in general, a quotient of directional permeabilities that is used to spot active efflux) at 1 h, 10 µM is 3.06. Further, the Papp (usually a coefficient for how fast a substance crosses the barrier) at 2 h, 10 µM in series [8] came out at 0.96 ×10⁻⁶ cm/s. The remaining at 1 h, 2 µM in [9] worked out at 53.5%; in series [19] it was 69.3%. The remaining at 0.25 h, 2 µM was determined as 93.2% in [11] and 102% in series [12]. Besides, in [17], the remaining at 0.5 h, 2 µM was determined as 78.5%.
`C=C(/C=C/c1cccc(Cl)c1)[C@@H]1CC[C@]2(C(=O)O)CC[C@]3(C)[C@H](CC[C@@H]4[C@@]5(C)CC[C@H](O)C(C)(C)[C@@H]5CC[C@]43C)[C@@H]12`: the result with CCRF-CEM [1] was Active. Besides, the Activity in the series with CCRF-CEM [3] came out at 14.39%; in the series on CCRF-CEM [5] it was 4.6%; in the series on CCRF-CEM [6], 88.5%; in the series on CCRF-CEM [7], 1.4%; with CCRF-CEM [10], 0.4%; in the series with CCRF-CEM [13], 42.87%. The values for the Activity in the series with CCRF-CEM [14] and in the series on CCRF-CEM [16] were 12.28% and 5.3%, respectively. In addition, the IC50 is 25.5 µM in the series with CEM-DNR; above 50 µM with BJ; 29.2 µM in the series on A549; 32.6 µM with MRC5; 27.7 µM in the series on K562. Further, the efflux ratio at 1 h, 10 µM in series [4] was found to be 2.9. Moreover, the Papp at 2 h, 10 µM in series [8] amounted to 17.5 ×10⁻⁶ cm/s. Besides, the values for the remaining at 1 h, 2 µM in series [9] and in series [19] were 81.5% and 89.5%, respectively. The remaining at 0.25 h, 2 µM in [11] was determined as 90.1%; in [12], 92.3%. In addition, the remaining at 0.5 h, 2 µM in series [17] was 92.4%.

(Values after ChEMBL document CHEMBL4828721, “Substituted dienes prepared from betulinic acid - Synthesis, cytotoxicity, mechanism of action, and pharmacological parameters” (Eur J Med Chem, 2021).)
